We go through 4 compounds from article PMC3433230 (Journal of biomolecular screening, 2009).

The test system of data set [1] is RBL-2H3 cells. Description: Live cell microscopy of RBL-2H3 cells. The format is cell-based, Rat. The conditions noted are these: 10 μM; for cell shape changes in response to ligand-mediated activation: 1 μg/ml DNP/BSA, IgE primed cells.
Data set [2] deals with RBL-2H3 cells. Description: β-Hexosaminidase secretion measurements in RBL-2H3 cells. It is filed as cell-based, Rat. The method in brief:
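RBL-2H3 cells are primed overnight with IgE, washed and incubated 1 h with test compound in Tyrode's buffer. Supernatant is sampled for spontaneous β-hexosaminidase release. Cells are then activated with DNP/BSA (0.1 μg/ml) for 30 min at 37°C. Release is expressed as percent of total enzyme from Triton X-100-lysed cells.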

Data set [3] relates to NIH 3T3 fibroblasts. The note with it: NIH 3T3 fibroblasts ref 30; cited from earlier work.
Data set [4] deals with RBL-2H3 cells. Description: Rhodamine-phalloidin staining and confocal microscopy of RBL-2H3 cells. The note with it: 10 μM, DNP/BSA 1 μg/ml. It is filed as cell-based, Rat. The procedure, abridged: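 RBL-2H3 cells on coverslips are cultured overnight with or without 10 μM test compound; stimulated cells get 1 μg/ml DNP-BSA for 30 min. Cells are fixed in 3% paraformaldehyde, permeabilised 5 min in 0.1% Triton X-100, blocked 1 h in 1% BSA and stained 1 h with rhodamine-phalloidin, all at room temperature. Confocal x-y and x-z views are collected.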

In data set [5] the target is Wild-type GST-Cdc42 (Homo sapiens, UniProt P60953). The experiment in a line: Real-time GTP-binding kinetic assay by flow cytometry. The method in brief:
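GST-Cdc42 wt (4 μM) is bound to GSH-beads overnight at 4°C. Nucleotide is stripped with 10 mM EDTA for 20 min at 30°C, then beads are washed and resuspended in NP-HPS with 1 mM EDTA, 1 mM DTT and 0.1% BSA. Beads are preincubated 2 min with 1% DMSO or 10 μM test compound. Ice-cold BODIPY-FL-GTP (6.5–200 nM) is added, and association is followed 3 min by kinetic-mode flow cytometry (n=4). Bound signal at 3 min versus GTP concentration is curve-fitted.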

In data set [6] the target is T1, Rac1 (Mus musculus, UniProt P63001). The experiment in a line: Rac activation assay. The format is cell-based. The procedure, abridged: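 Swiss 3T3 cells are serum-starved overnight, then treated 20–30 min with 1% DMSO or 10 μM test compound. Some cells are then given 10 ng/ml EGF for 2 min; EGF alone is the positive control.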
In data set [7] the target is T1, Rac1. The experiment in a line: G-LISA assay for active Rac in Swiss 3T3 cells. The note with it: for blocking EGF-stimulated Rac activation: concentrations of 1 μM or less. It is filed as cell-based.
For data set [8], the system named is Cdc42wt, Rac1wt, Rac1Q61L, Rab2 wt, Rab7wt, and H-Ras wt (GST-GTPases). The experiment in a line: Multiplexed primary screen, flow cytometry bead-based BODIPY-FL-GTP binding. The conditions noted are these: 10 μM compound, 100 nM BODIPY-FL-GTP, 1 mM EDTA. The method in brief:
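Each GST-GTPase (1 μM) is loaded overnight at 4°C onto its own red-intensity GSH-bead set. Beads are washed in NP-HPSE with 0.1% BSA and 1 mM DTT, then pooled, about 2000 beads per GTPase per well. Test compound is added at 10 μM (1% DMSO), with BODIPY-FL-GTP from a 200 nM stock. Plates rotate 40–45 min at 4°C and are read by HyperCyt flow cytometry. FL8 identifies bead sets; median FL1 (530 nm) gives binding. Hits exceed 20% change from baseline. Controls are DMSO and 0.5 mM unlabelled GTP.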

Data set [9] concerns Swiss 3T3 cells. Description: Stress fiber formation in EGF treated Swiss 3T3 cells. The conditions noted are these: 10 μM, 30 min pre-treatment, 10 ng/ml EGF. The format is cell-based. The method in brief: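 Quiescent, serum-starved Swiss 3T3 fibroblasts are treated 30 min with 10 μM test compound or DMSO, then stimulated with 10 ng/ml EGF for 2 min. Cells are imaged for actin stress fibres.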

Data set [10] concerns the target GST-Rac1 (Homo sapiens, UniProt P63000). The experiment in a line: In vitro bead based assay of Rac1 binding to fluorescent GTP. The conditions noted are these: 10 μM compound, 100 nM fluorescent GTP.
For data set [11], the system named is H-Ras and Rab proteins. The experiment in a line: Dose response of BODIPY-FL-GTP binding, 1 mM EDTA. The note with it: 10^−4 M compound. The procedure, abridged: (§1)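 GST-GTPases are coupled overnight at 4°C to colour-coded GSH-beads at 1 μM each. Beads are run as a multiplex (Rab7 wt, Rab2 wt, H-Ras wt, H-RasG12V, Cdc42 wt, Cdc42Q61L). […] Buffer contains 1 mM EDTA. Test compound is a 9-point 1:3 series, final 10 nM–100 μM. Binding of 100 nM (final) BODIPY-FL-GTP is read by flow cytometry, in triplicate.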

For data set [12], the system named is Rac1 wt, Rac1Q61L, Rac2 wt, RhoA wt and RhoAL63, Cdc42 wt, Cdc42Q61L and Ral wt. Description: Eight-plex dose response of BODIPY-FL-GTP binding, 1 mM MgCl2. The note with it: 1 mM MgCl2, 100 nM BODIPY-FL-GTP. The procedure, abridged: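 Buffer is NP-HPS with 1 mM MgCl2. Binding of 100 nM BODIPY-FL-GTP is measured by flow cytometry with or without a 9-point 1:3 test-compound series (final 10 nM–100 μM). Each series is run in triplicate.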

Data set [13] has as its target Cdc42 (Homo sapiens, UniProt P60953). Description: Dose response of BODIPY-FL-GTP binding, 1 mM EDTA. The procedure, abridged: as §1
The mark [14] stands for this setting: 10 μM inhibitor, 6.5–200 nM BODIPY-GTP.

Chain of Wild-type GST-Cdc42 (P60953 whole entry): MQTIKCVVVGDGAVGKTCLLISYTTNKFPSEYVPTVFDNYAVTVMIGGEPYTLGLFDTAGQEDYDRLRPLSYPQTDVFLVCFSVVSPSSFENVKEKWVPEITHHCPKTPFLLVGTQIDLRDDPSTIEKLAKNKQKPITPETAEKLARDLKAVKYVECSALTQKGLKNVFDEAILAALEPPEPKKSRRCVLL
Chain of Cdc42 (P60953 whole entry): as above

For `O=c1cc(CN2CCOCC2)occ1OCCCCCSc1ccnc2cc(C(F)(F)F)ccc12` [EHT1864, reference compound], in data set [1], the “cell shape changes in response to ligand-mediated activation” value (“cell shape changes in response” below) is recorded as “failed to inhibit”. Moreover, in [2] (10 μM), the “inhibition of β-hexosaminidase secretion in response to ligand-stimulation” value was “failed to inhibit”. Moreover, in [3], the “lamellipodia formation following platelet derived growth factor stimulation” value is “blocked”.

As to `O=C(C#Cc1ccccc1)c1cccc([N+](=O)[O-])c1` [MLS000532223, 1-(3-nitrophenyl)-3-phenyl-2-propyn-1-one], the “cell shape and F-actin after cross-linking of IgE receptors” value in [4] is given as “failed to flatten”. In data set [5] (setting [14]), the “effect on Bmax of GTP-binding” value was “decreased” and the “effect on affinity of GTP to wild type Cdc42” value was “remained constant”. For the same compound, in [5] (data not shown), the reversibility of activity result is listed as “not reversible”. Moreover, in data set [1], the “cell shape changes in response” value is reported as “completely abrogated”. Also, the “morphology of resting cells” value in data set [1] (no ligand) was “no change in morphology”. Also, the “growth factor induced activation of Rac1” value in [6] (10 μM pretreatment, 10 ng/ml EGF for 2 min) was “completely inhibited”. Also, the “low level of active Rac1 in serum starved cells” value in data set [6] (10 μM, 30 min pretreatment, no EGF) is recorded as “completely abolished”. The toxicity to cells entry in data set [2] (10 μM) was “not toxic”. For the same compound, the “spontaneous β-hexosaminidase secretion, absence of ligand stimulation” value in [2] (10 μM, 1 h) is “no β-hexosaminidase secretion”. In addition, the “reduction of β-hexosaminidase secretion in ligand-stimulated cells” value in data set [2] (10 μM, DNP/BSA) turned out to be 50%. In [7] (3–10 μM, 1 h, then 10 ng/ml EGF 2 min), the “inhibition of EGF stimulated activation of Rac1” value is “effectively inhibited”. Moreover, the “blocking EGF-stimulated Rac activation” value in data set [7] is recorded as “Neither compound was effective”. In data set [8], the “effect on BODIPY-FL-GTP binding to the tested GTPases, primary screen” value was “inhibitory effect”. Besides, in data set [9], the “formation of stress fibers upon EGF stimulation” value is recorded as “completely inhibited”. Moreover, the “inhibition of BODIPY-FL-GTP binding to GST-Rac1” value in data set [10] is recorded as “similar”. For the same compound, the “inhibition of BODIPY-FL-GTP binding” value in data set [11] is recorded as less than 20%. Moreover, in data set [12], the “effect on BODIPY-FL-GTP binding in the presence of Mg2+” value was “inhibited the activity of all tested GTPases of the Rho and Ral families”.

Compound `NS(=O)(=O)c1ccc(N2N=C(c3ccccc3)CC2c2ccccc2)cc1` (centres unmarked) [MLS000573151, 4-[3,5-di(phenyl)-4,5-dihydropyrazol-1-yl]benzenesulfonamide] had a half-maximal effective concentration (EC50) in data set [13] of roughly 2000 nM. The “effect on BODIPY-FL-GTP binding to the tested GTPases, primary screen” value in data set [8] was “Cdc42 specific inhibitor”. Besides, in data set [12], the “effect on BODIPY-FL-GTP binding in the presence of Mg2+” value is given as “specific for Cdc42”.

Regarding `CCN(CC)CCCC(C)Nc1nc(C)cc(Nc2ccc3nc(C)cc(N)c3c2)n1` (centres unmarked) [NSC23766, reference compound], in [1], the “cell shape changes in response” value is recorded as “failed to inhibit”. The “toxicity to RBL-2H3 cells” value in data set [2] (50 μM) is given as “toxic”. Further, the “spontaneous β-hexosaminidase release” value in data set [2] (50 μM (Fig. 7A), 1 h) is reported as “extensive”. In addition, the “blocking EGF-stimulated Rac activation” value in data set [7] is listed as “Neither compound was effective”. For the same compound, the “inhibition of EGF stimulated activation of Rac1” value in [7] (doses up to 50 μM) is “more modest inhibition”.
